Measured values collected from several papers.
Each line is one published result; the experiments were not run side by side.
Target: Protein kinase C theta type (PRKCQ, Homo sapiens, UniProt Q04759)

Structure (SMILES) | assay | conditions | quantity | result
COc1cccc(CNC(=O)c2nc3scc(COCc4ccc(C(=O)O)cc4)c3c(=O)[nH]2)c1 | cell-free assay, competition with immobilised ligand | 1 µM | remaining binding | 100%
COc1cc2c(Nc3ccc(Br)cc3F)ncnc2cc1OCC1CCN(C)CC1 | cell-free assay | 0.5 µM | remaining signal | 100%
O=C(Nc1cnn(-c2csc(C(=O)NC3COC3)c2)c1)Nc1ccccc1Cl | enzyme activity, inhibitor | 5 µM | remaining activity | 114%
CC(=O)Nc1c(C(C)=O)c(=O)n(C)c2nc(-c3ccc(Cl)cc3Cl)c(-c3ccc(Cl)cc3)cc12 | cell-free assay, competition with immobilised ligand | 1 µM | remaining binding | 100%
CS(=O)(=O)CCNCc1ccc(-c2ccc3ncnc(Nc4ccc(OCc5cccc(F)c5)c(Cl)c4)c3c2)o1 | cell-free assay | 0.5 µM | remaining signal | 72.4%
CCN(CC)CCNC(=O)c1c(C)[nH]c(/C=C2\C(=O)Nc3ccc(F)cc32)c1C | enzyme activity, inhibitor | 10 µM | inhibition | 11%
CC1=C(C#N)[C@@H](c2ccc3[nH]nc(C)c3c2)C(C#N)=C(c2ccc(Cl)cc2)N1 | cell-free assay, competition with immobilised ligand | 1 µM | remaining binding | 100%
Nc1ncnc2occ(-c3ccc(NC(=O)Nc4cc(C(F)(F)F)ccc4F)cc3)c12 | cell-free assay | 20 µM | remaining signal | 13%
C[C@@H](N)[C@H]1CC[C@H](C(=O)Nc2ccncc2)CC1 | enzyme activity, inhibitor, TR-FRET | 10 µM | inhibition | 82.7%
CC[C@H](CO)Nc1nc(NCc2ccccc2)c2ncn(C(C)C)c2n1 | cell-free assay | 0.5 µM | remaining signal | 90%
COc1cc2ncnc(Nc3ccc(Oc4ccccc4)c(C)c3C)c2cc1OC | enzyme activity, inhibitor | 1 µM | inhibition | 8%
CN(C)C1CCN(CC#Cc2nn(C3CCCC3)c3nc(NCc4ccccc4)ncc23)C1 (centres unmarked) | enzyme activity, inhibitor, FRET | 1 µM | inhibition | 19%
CN1CC(Oc2cnc(C#N)cc2-c2ccn3nc(NC(=O)C4CC4)cc3c2)C1 | enzyme activity, inhibitor | 1 µM | inhibition | -2%
CC(C)(C)c1nc(-c2cccc(NS(=O)(=O)c3c(F)cccc3F)c2F)c(-c2ccnc(N)n2)s1 | enzyme activity, inhibitor, radiometric | 1 µM | remaining activity | 120%
Cc1ccc(C(=O)Nc2ccc(CN3CCN(C)CC3)c(C(F)(F)F)c2)cc1C#Cc1cnc2cccnn12 | enzyme activity | 23.5 nM | remaining activity | 96%
CNC(=O)c1cc(Oc2ccc(NC(=O)Nc3ccc(Cl)c(C(F)(F)F)c3)cc2)ccn1 | enzyme activity, inhibitor | 10 µM | inhibition | -12%
Cc1ccc(C(=O)NCc2ccsc2)cc1C#Cc1cn(C(C)C)c2ncnc(N)c12 | enzyme activity, inhibitor | 1 µM | activity vs control | 105%
O=C(O)c1cc(-c2ccc(C3CCNCC3)cc2)c2ccc(-c3ccc(C(F)(F)F)cc3)cc2c1 | cell-free assay, competition with immobilised ligand | 1 µM | remaining binding | 100%
Cn1cncc1C1=CN(c2ncnc3[nH]cnc23)CCS1 | enzyme activity, inhibitor, radiometric | 2 µM | inhibition | 97.9%
N#CCCc1ccc2c(c1)-c1[nH]c3ccc([N+](=O)[O-])cc3c1CC(=O)N2 | cell-free assay | 0.5 µM | remaining signal | 111%
Cc1cnc(NC2CCOCC2)nc1-n1cnc(C(=O)NC(CN)c2cc(F)cc(Cl)c2)c1 (centres unmarked) | enzyme activity, inhibitor, radiometric | 1 µM | remaining activity | 99%
CS(=O)(=O)c1cc(C2(NC(=O)c3cncc4c3cnn4-c3ccc(F)cc3)CC2)ccn1 | cell-free assay, competition with immobilised ligand | 1 µM | remaining binding | 99%
CNCc1ccc(-c2cc(-c3nc(-c4ccc(S(=O)(=O)C(C)C)cc4)cnc3N)on2)cc1 | enzyme activity, inhibitor | 0.4 µM | inhibition | 0%
CCS(=O)(=O)c1cc2cc(C[C@@](O)(CC(C)(C)c3ccc(F)cc3C(N)=O)C(F)(F)F)[nH]c2cn1 | cell-free assay, competition with immobilised ligand | 1 µM | remaining binding | 97%
F[C@@H]1CCN(c2nccc(-c3cnn4ncccc34)n2)C1 | binding | 1 µM | remaining binding | 100%
CO[C@@H](C)c1c(Nc2ccc([C@@H](N(C)C(=O)C3CCS(=O)(=O)CC3)C(F)(F)F)cc2)cnc2cc(Cl)nn12 | cell-free assay, competition with immobilised ligand | 1 µM | remaining binding | 98%
CCOc1cc(-c2nncn2C)ccc1Nc1ncc2cc(C)nc(NCC(C)(C)C)c2n1 | enzyme activity, inhibitor, FRET | 1 µM | inhibition | < 15%
CC(=O)N1CCC(c2ccc(C(=O)NC(=N)N)cc2C(F)(F)F)CC1 | cell-free assay, competition with immobilised ligand | 1 µM | remaining binding | 91%
Cn1cnc(Br)c1C1=CN(c2ncnc3[nH]cnc23)CCS1 | enzyme activity, inhibitor, radiometric | 50 nM | inhibition | 64.1%
